Laboratory results from ChEMBL document CHEMBL1781963, “Discovery of novel hepatoselective HMG-CoA reductase inhibitors for treating hypercholesterolemia: a bench-to-bedside case study on tissue selective drug distribution” (Bioorg Med Chem Lett, 2011).

How the values were obtained:
[1] = test system: L6; test: Selectivity ratio of IC50 for cholesterol synthesis in rat L6 cells to IC50 for cholesterol synthesis in rat hepatocytes
[2] = test system: Hepatocyte; test: Inhibition of cholesterol synthesis in rat hepatocytes assessed as reduction of [14C]-cholesterol level using [14C]-acetic acid preincubated for 4 hrs before addition of [14C]-acetic acid by liquid scintillation counting; type: functional, cell-based
Summary of the method: (§1)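 Cholesterol synthesis inhibition measured in rat hepatocytes and rat myocyte cell line, giving IC50 for each. Mean ± SEM of n ≥ 2 independent determinations.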

[3] = Lipophilicity, log D of the compound at pH 7.4 by shake flask method; type: physicochemical; details: buffer
Summary of the method: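 Log D at pH 7.4 by shake flask.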

[4] = test system: L6; test: Inhibition of cholesterol synthesis in rat L6 cells assessed as reduction of [14C]-cholesterol level using [14C]-acetic acid preincubated for 3 hrs before addition of [14C]-acetic acid by scintillation counting; type: functional, cell-based
Summary of the method: as §1

[5] = target: T1, 3-hydroxy-3-methylglutaryl-coenzyme A reductase (Rattus norvegicus, UniProt P51639); test: Inhibition of HMG-CoA reductase in Sprague-Dawley rat liver microsomes using [14C]HMG-CoA as substrate preincubated for 0.5 hrs before substrate addition measured after 0.75 hrs by beta scintillation counting; set-up: species or system Microsome
T1 sequence (P51639 whole entry): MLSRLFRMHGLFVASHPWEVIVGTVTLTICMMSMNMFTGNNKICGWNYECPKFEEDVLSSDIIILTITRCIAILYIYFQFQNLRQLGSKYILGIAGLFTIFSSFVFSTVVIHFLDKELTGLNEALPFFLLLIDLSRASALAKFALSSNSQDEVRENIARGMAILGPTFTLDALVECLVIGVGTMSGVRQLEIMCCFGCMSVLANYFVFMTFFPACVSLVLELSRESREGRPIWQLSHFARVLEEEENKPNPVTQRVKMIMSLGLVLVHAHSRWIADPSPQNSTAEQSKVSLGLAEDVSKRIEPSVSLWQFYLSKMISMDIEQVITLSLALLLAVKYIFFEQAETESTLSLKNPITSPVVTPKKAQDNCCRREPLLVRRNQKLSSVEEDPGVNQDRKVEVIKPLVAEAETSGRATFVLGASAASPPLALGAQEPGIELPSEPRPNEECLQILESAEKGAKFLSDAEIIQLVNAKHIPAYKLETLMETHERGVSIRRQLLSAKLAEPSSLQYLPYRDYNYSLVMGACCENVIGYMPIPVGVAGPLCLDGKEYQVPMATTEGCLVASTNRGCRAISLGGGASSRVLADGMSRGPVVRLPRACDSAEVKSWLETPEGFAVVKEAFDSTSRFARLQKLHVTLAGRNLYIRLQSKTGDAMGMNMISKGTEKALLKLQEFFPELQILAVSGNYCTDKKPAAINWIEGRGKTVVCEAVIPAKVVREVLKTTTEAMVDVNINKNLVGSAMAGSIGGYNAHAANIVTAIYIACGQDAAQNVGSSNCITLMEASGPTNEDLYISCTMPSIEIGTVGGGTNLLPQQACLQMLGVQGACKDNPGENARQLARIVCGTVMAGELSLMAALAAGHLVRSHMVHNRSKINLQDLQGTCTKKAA
Summary of the method: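 Enzyme inhibition was measured in an HMG-CoA reductase preparation from rat microsomes. IC50 is reported as mean ± SEM of n ≥ 2 independent determinations.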

[6] = test system: Syrian golden hamster; test: Inhibition of cholesterol synthesis in golden syrian hamster assessed as reduction of [14C]-cholesterol level at 10 mg/kg, po followed by 3 hrs after treated with 80 uCi, ip of [14C]-sodium acetate measured after 5 hrs by liquid scintillation counting relative to control; type: functional; details: Mesocricetus auratus
Summary of the method: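 Separate hamster groups dosed po at 10 mg/kg at t = 0 h. 14C sodium acetate ip at t = 3 h, blood 14C cholesterol at t = 5 h. Percent change vs untreated controls, n = 8/group.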

[7] = test system: Syrian golden hamster; test: Inhibition of cholesterol synthesis in golden syrian hamster assessed as reduction of [14C]-cholesterol level at 10 mg/kg, po followed by 2 hrs after treated with 80 uCi, ip of [14C]-sodium acetate measured after 4 hrs by liquid scintillation counting relative to control; type: functional; details: Mesocricetus auratus
Summary of the method: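 Hamsters dosed po at 10 mg/kg at t = 0 h. Intraperitoneal 14C sodium acetate at t = 2 h, blood drawn at t = 4 h for 14C cholesterol. Percent inhibition vs untreated controls, n = 8/group.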

Structure (SMILES)	Ratio IC50 [1]	IC50 [2] [nM]	logD [3]	IC50 [4] [nM]	IC50 [5] [nM]	inhibition in vivo at 10 mg/kg [6] [%]	inhibition in vivo at 10 mg/kg [7] [%]
COc1ccccc1CNC(=O)c1nc(-c2ccc(F)cc2)n(CC[C@@H](O)C[C@@H](O)CC(=O)[O-])c1C1CC1.[Na+]	107000	0.1	0.16	10700	7		
O=C([O-])C[C@H](O)C[C@H](O)CCn1c(-c2ccc(F)cc2)nc(C(=O)NCc2ccc(F)cc2)c1C1CC1.[Na+]	2310	0.7	0.17	1620	3.4	0	
O=C([O-])C[C@H](O)C[C@H](O)CCn1c(-c2ccc(F)cc2)nc(C(=O)NCc2ccccc2)c1C1CC1.[Na+]	3160	0.2	0.03	632	1.4		-58
O=C(O)C[C@H](O)C[C@H](O)CCn1c(-c2ccc(F)cc2)nc(C(=O)NCc2ccccc2F)c1C1CC1			0.08	27200	1.5	-4	
CCc1c(C(=O)NCc2ccccc2)nc(-c2ccc(F)cc2)n1CC[C@@H](O)C[C@@H](O)CC(=O)O					123		
O=C([O-])C[C@H](O)C[C@H](O)CCn1c(-c2ccc(F)cc2)nc(C(=O)NCc2ccc(F)cc2F)c1C1CC1.[Na+]	24350	0.2		4870	1.2		-46
Cc1c(C(=O)NCc2ccccc2)nc(-c2ccc(F)cc2)n1CC[C@@H](O)C[C@@H](O)CC(=O)O					94		
Cc1ccc(CNC(=O)c2nc(-c3ccc(F)cc3)n(CC[C@@H](O)C[C@@H](O)CC(=O)[O-])c2C2CC2)cc1F.[Na+]	2240	0.1	0.69	224	4.1		
COc1ccc(CNC(=O)c2nc(-c3ccc(F)cc3)n(CC[C@@H](O)C[C@@H](O)CC(=O)[O-])c2C2CC2)cc1F.[Na+]	4450	0.2		890	3.7	0	-36
COc1cccc(CNC(=O)c2nc(-c3ccc(F)cc3)n(CC[C@@H](O)C[C@@H](O)CC(=O)[O-])c2C2CC2)c1.[Na+]	2960	0.2	0.11	538	1.2	-42	-53
CCCc1c(C(=O)NCc2ccccc2)nc(-c2ccc(F)cc2)n1CC[C@@H](O)C[C@@H](O)CC(=O)O					26		
CC(C)c1c(C(=O)NCc2ccccc2)nc(-c2ccc(F)cc2)n1CC[C@@H](O)C[C@@H](O)CC(=O)[O-].[Na+]	10100		0.64			-7	-53
COc1ccc(CNC(=O)c2nc(-c3ccc(F)cc3)n(CC[C@@H](O)C[C@@H](O)CC(=O)[O-])c2C2CC2)cc1.[Na+]	32000	0.2	0.02	6400	1.2		-60
O=C([O-])C[C@H](O)C[C@H](O)CCn1c(-c2ccc(F)cc2)nc(C(=O)NCc2ccc(F)c(F)c2)c1C1CC1.[Na+]	5560	0.5		2780	1.2	-8	
CN(C)S(=O)(=O)c1ccc(CNC(=O)c2nc(-c3ccc(F)cc3)n(CC[C@@H](O)C[C@@H](O)CC(=O)[O-])c2C2CC2)cc1.[Na+]	> 200000	0.5	-0.46	> 100000	4.9	0	
Cc1ccccc1CNC(=O)c1nc(-c2ccc(F)cc2)n(CC[C@@H](O)C[C@@H](O)CC(=O)[O-])c1C1CC1.[Na+]	48500	0.1	0.44	4850	4.9	0	
Cc1ccc(CNC(=O)c2nc(-c3ccc(F)cc3)n(CC[C@@H](O)C[C@@H](O)CC(=O)[O-])c2C2CC2)cc1.[Na+]	1780	0.1	0.45	178	1.7	-36	-79
NC(=O)c1ccc(CNC(=O)c2nc(-c3ccc(F)cc3)n(CC[C@@H](O)C[C@@H](O)CC(=O)[O-])c2C2CC2)cc1.[Na+]	> 250000	0.4	-1.1	> 100000	7.2	0	
Cc1cccc(CNC(=O)c2nc(-c3ccc(F)cc3)n(CC[C@@H](O)C[C@@H](O)CC(=O)[O-])c2C2CC2)c1.[Na+]	1770	0.3	0.47	532	7.2	-50	-54
